Experimental data: paper PMC8733272 (iScience, 2021)

Columns and labels:
WT-Parkin = target: T1, WT-Parkin (Homo sapiens, UniProt O60260); test: Parkin catalytic poly-auto-Ub TR-FRET assay; assay type: biochemical; conditions: for activity in TR-FRET autoubiquitination assay: WT-Parkin with pUb
T1 sequence (O60260 1-465): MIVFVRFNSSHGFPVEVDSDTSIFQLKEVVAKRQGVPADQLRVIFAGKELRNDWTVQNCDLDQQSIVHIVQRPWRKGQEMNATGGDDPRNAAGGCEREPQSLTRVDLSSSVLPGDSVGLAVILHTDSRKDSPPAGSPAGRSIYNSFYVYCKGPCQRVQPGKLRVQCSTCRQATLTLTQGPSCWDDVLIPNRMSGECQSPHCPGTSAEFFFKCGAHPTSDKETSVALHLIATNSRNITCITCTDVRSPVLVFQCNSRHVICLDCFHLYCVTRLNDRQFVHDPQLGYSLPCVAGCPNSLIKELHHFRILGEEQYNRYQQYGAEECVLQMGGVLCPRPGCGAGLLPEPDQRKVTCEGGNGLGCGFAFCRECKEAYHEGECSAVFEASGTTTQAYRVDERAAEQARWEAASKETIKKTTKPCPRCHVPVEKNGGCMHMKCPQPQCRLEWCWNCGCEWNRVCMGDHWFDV

[1] = system: SH-SY5Y cells expressing the MitoQC construct; test: MitoQC mitophagy assay; assay type: cell-based; conditions: 1 h pre-incubation, Antimycin + Oligomycin
Procedure, shortened: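 SH-SY5Y cells carrying MitoQC were seeded at 1.6×10^4 cells/well on attachment factor and recovered 72 h. Cells were pre-treated 1 h with test compound, then given 5 μM Antimycin + 10 μM Oligomycin or DMSO for 8 h unless stated otherwise. Fixed in 2% PFA on ice 30 min, DAPI-stained, and imaged at 64x (25 fields, 4 replicate wells). mCherry puncta (mitolysosomes) were counted.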

[2] = target: T2, WT-Parkin (substrate His-Miro1 186-591) (Homo sapiens, UniProt O60260); test: Miro1 ubiquitination assay by Western blot; assay type: biochemical; conditions: His-Miro1 (186-591) substrate
T2 sequence (O60260 1-465): T1 sequence (O60260 1-465)
Procedure, shortened: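 Run as the TR-FRET reaction with untagged WT-Parkin. Test compound was pre-incubated 30 min with E1, E2, Parkin and His-Miro1 186-591 (250 nM final); the 2X mix held 40 nM E1, 800 nM E2 and 100 nM Parkin. After 20 min the reaction was stopped in SDS sample buffer, then run on 4–12% bis-tris SDS-PAGE, PVDF transfer and IR-dye secondary imaging.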

With CO[C@H](C(=O)N1Cc2c(-c3ccc(C(=O)N4CCCc5ccccc54)cn3)cnn2C[C@H]1C(C)C)c1cnn(C)c1 (single isomer, unassigned) [BIO-2007967] the EC50 (WT-Parkin; EC50 (μM), WT-Parkin, 5 μM pUb, averaged technical replicates n = 2) was < 0.2 µM.

CO[C@H](C(=O)N1Cc2c(-c3ccc(C(=O)N4CCCc5ccccc54)cc3)cnn2C[C@H]1C(C)C)c1ccccc1 (single isomer, unassigned) [BIO-2008550] was tested, and the “effect on mitophagy, MitoQC” value [1] was “no enhanced MitoQC activity”.

In the case of CC(C)[C@H]1Cn2ncc(-c3ccc(C(=O)N4CCCc5ccccc54)cc3)c2CN1C(=O)Cc1ccccc1 [BIO-1966560, (S)-1-(6-isopropyl-3-(4-(1,2,3,4-tetrahydroquinoline-1-carbonyl)phenyl)-6,7-dihydropyrazolo[1,5-a]pyrazin-5(4H)-yl)-2-phenylethan-1-one], the “activity in TR-FRET autoubiquitination assay” value (“activity” below) (WT-Parkin) is reported as “inactive”.

In the case of CC(C)[C@@H]1Cn2ncc(-c3ccc(C(=O)N4CCCc5ccccc54)cc3)c2CN1C(=O)Cc1ccccc1 [BIO-1966561, (R)-1-(6-isopropyl-3-(4-(1,2,3,4-tetrahydroquinoline-1-carbonyl)phenyl)-6,7-dihydropyrazolo[1,5-a]pyrazin-5(4H)-yl)-2-phenylethan-1-one], the “potency improvement (fold) over parent analog” value (WT-Parkin; from TR-FRET EC50) is reported as 5 fold.

In the case of C[C@H](C(=O)N1Cc2c(-c3ccc(C(=O)N4CCCc5ccccc54)cc3)cnn2C[C@H]1C)c1ccccc1 [BIO-1967173, (S)-1-((R)-6-methyl-3-(4-(1,2,3,4-tetrahydroquinoline-1-carbonyl)phenyl)-6,7-dihydropyrazolo[1,5-a]pyrazin-5(4H)-yl)-2-phenylpropan-1-one], the “effect on mitophagy, MitoQC” value [1] is reported as “no enhanced MitoQC activity”.

For C[C@@H]1Cn2ncc(-c3ccc(C(=O)N4CCCc5ccccc54)cc3)c2CN1C(=O)[C@H](C)c1ccccc1 [BIO-1967174, (R)-1-((R)-6-methyl-3-(4-(1,2,3,4-tetrahydroquinoline-1-carbonyl)phenyl)-6,7-dihydropyrazolo[1,5-a]pyrazin-5(4H)-yl)-2-phenylpropan-1-one], the “activity” value (WT-Parkin) was “weakly active” and the “Miro1 ubiquitination by Western blot” value [2] was “enhance the rate of monoubiquitination of Miro1 substrate to a level comparable to that of W403A-Parkin”.

In the case of C[C@H](C(=O)N1Cc2c(-c3ccc(C(=O)N4CCCc5ccccc54)cc3)cnn2C[C@@H]1C)c1ccccc1 [BIO-1968010, (S)-1-((S)-6-methyl-3-(4-(1,2,3,4-tetrahydroquinoline-1-carbonyl)phenyl)-6,7-dihydropyrazolo[1,5-a]pyrazin-5(4H)-yl)-2-phenylpropan-1-one], the “activity” value (WT-Parkin) is reported as “inactive”.

With C[C@@H](C(=O)N1Cc2c(-c3ccc(C(=O)N4CCCc5ccccc54)cc3)cnn2C[C@@H]1C)c1ccccc1 [BIO-1968011, (R)-1-((S)-6-methyl-3-(4-(1,2,3,4-tetrahydroquinoline-1-carbonyl)phenyl)-6,7-dihydropyrazolo[1,5-a]pyrazin-5(4H)-yl)-2-phenylpropan-1-one] the “activity” value (WT-Parkin) was “inactive”.
